Converted amounts (≈) assume the structure as drawn.
Experiments:
[1] = tested on: Receptor-type tyrosine-protein kinase FLT3 (Homo sapiens), P36888 [UNDEFINED MUTATION]; assay: Inhibition of FLT3 ITD mutant (unknown origin) using TAMRA-Src- tide as substrate at 12.5 uM after 1 hr by fluorescence polarization assay relative to control
How it was run: (§1)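 FLT3-ITD kinase inhibition by fluorescence polarization IMAP assay; each compound tested at 12.5 and 1.25 μM; percent inhibition, average of two parallel measurements.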

[2] = tested on: MV4-11; assay: Antiproliferative activity against human MV4-11 cells after 72 hrs by Celltiter-Glo luminescent cell viability assay; assay type: functional, cell-based; conditions: MV4-11, 72 h
How it was run: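 MV4-11 leukaemia cells, 72 h proliferation assay, luminescence read-out; IC50 determined from concentration–response.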

[3] = n-Octanol-buffer distribution coefficient, log D of the compound at pH 5.5 after 1 hr by shake flask method; assay type: physicochemical
[4] = Dissociation constant, pKa of the compound at 25 to 50 uM by UV spectroscopy; assay type: physicochemical
How it was run: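 Carboxyl pKa by automated UV/pH titration with MeOH as co-solvent.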

[5] = tested on: Receptor-type tyrosine-protein kinase FLT3 (Homo sapiens), P36888 [UNDEFINED MUTATION]; assay: Inhibition of FLT3 ITD mutant (unknown origin) using TAMRA-Src- tide as substrate at 1.25 uM after 1 hr by fluorescence polarization assay relative to control; how it was run: as §1
[6] = Apparent partition coefficient, log P of the compound in n-octanol/aqueous mixture at pH 7.4 after 1 hr by shake flask method; assay type: physicochemical
[7] = n-Octanol-buffer distribution coefficient, log D of the compound at pH 7.4 after 1 hr by shake flask method; assay type: physicochemical
[8] = Aqueous solubility in pH 7.4 phosphate buffer at 120 uM after 24 hrs by HPLC method; assay type: physicochemical
[9] = Lipophilicity, chromatographic hydrophobicity index of the compound at pH 7.4 by HPLC method; assay type: physicochemical; conditions: buffer
How it was run: (§2)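 RP-HPLC with buffer/acetonitrile gradient elution; CHI profile at starting pH 10.5, 7.4, 5.5 and 1.2; values given as average of the compound group.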

[10] = Aqueous solubility in pH 5.5 phosphate buffer at 120 uM after 24 hrs by HPLC method; assay type: physicochemical; conditions: phosphate buffer, pH 5.5
[11] = buffer, pH 10.5
[12] = Lipophilicity, chromatographic hydrophobicity index of the compound at pH 1.2 by HPLC method; assay type: physicochemical; conditions: buffer; how it was run: as §2
[13] = Lipophilicity, chromatographic hydrophobicity index of the compound at pH 5.5 by HPLC method; assay type: physicochemical; conditions: buffer; how it was run: as §2

Sequence of Receptor-type tyrosine-protein kinase FLT3 (Homo sapiens), P36888 [UNDEFINED MUTATION] (P36888 whole entry, looked up, change not shown): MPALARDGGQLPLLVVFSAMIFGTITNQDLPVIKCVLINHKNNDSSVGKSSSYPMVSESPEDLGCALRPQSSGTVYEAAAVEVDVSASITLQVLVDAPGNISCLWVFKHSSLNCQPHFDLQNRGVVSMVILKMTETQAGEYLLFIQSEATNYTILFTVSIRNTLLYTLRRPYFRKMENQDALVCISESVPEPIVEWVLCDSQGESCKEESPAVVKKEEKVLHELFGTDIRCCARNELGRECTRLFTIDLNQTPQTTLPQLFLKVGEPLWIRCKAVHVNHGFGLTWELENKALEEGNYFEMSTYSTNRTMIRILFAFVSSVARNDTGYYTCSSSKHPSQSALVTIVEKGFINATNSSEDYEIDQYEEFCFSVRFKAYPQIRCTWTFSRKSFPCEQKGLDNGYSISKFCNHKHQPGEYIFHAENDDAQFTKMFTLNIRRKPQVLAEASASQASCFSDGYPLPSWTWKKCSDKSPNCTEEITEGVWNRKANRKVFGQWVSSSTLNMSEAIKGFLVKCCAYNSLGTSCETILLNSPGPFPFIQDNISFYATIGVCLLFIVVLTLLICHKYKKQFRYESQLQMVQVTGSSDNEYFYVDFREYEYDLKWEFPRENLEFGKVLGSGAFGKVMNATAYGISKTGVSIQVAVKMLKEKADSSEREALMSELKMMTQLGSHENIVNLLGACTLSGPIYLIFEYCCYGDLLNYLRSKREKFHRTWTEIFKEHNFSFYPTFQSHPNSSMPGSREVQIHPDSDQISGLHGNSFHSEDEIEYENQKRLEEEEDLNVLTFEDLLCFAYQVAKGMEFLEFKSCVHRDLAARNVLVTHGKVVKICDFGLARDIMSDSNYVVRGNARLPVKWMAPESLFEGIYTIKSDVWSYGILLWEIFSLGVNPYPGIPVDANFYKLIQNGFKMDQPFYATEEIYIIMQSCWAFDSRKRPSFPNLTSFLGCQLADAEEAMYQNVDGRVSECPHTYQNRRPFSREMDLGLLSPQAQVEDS

Row | Structure (SMILES) | inhibition [1] [%] | IC50 [2] [µM] | logD at 1 h [3] | pKa at up to 50 µM [4] | inhibition [5] [%] | logD at 1 h [6] | logD at 1 h [7] | solubility at 24 h, 120 µM [8] [µM] | CHI [9] | solubility at 24 h, 120 µM [10] [µM] | CHI [11] | CHI [12] | CHI [13]
1 | COC(=O)[C@@H](Cc1ccccc1)NC(=O)c1ccc2c(c1)/C(=C/c1[nH]c(C)c(C(=O)N[C@@H](Cc3ccccc3)C(=O)O)c1C)C(=O)N2 | > 100 | 13 | 3.18 | 3 | 74.2 | 5.68 | 1.28 | – | – | – | – | – | –
2 | COC(=O)CC[C@H](NC(=O)c1c(C)[nH]c(/C=C2\C(=O)Nc3ccc(C(=O)N[C@H](Cc4ccccc4)C(=O)O)cc32)c1C)C(=O)OC | > 100 | – | 1.58 | 3.01 | 74.2 | 4.07 | -0.32 | – | – | – | – | – | –
3 | COC(=O)[C@H](Cc1ccccc1)NC(=O)c1ccc2c(c1)/C(=C/c1[nH]c(C)c(C(=O)O)c1C)C(=O)N2 | 71.6 | 3.7 | – | – | 69 | – | – | 20 (≈ 9.75 µg/mL) | 56 | < 1 | 47 | 73 | 68
4 | COC(=O)[C@H](Cc1ccccc1)NC(=O)c1ccc2c(c1)/C(=C/c1[nH]c(C)c(C(=O)N[C@@H](Cc3ccccc3)C(=O)OC)c1C)C(=O)N2 | 92.3 | 10.9 | – | – | 28.9 | – | – | < 1 | 90 | < 1 | 91 | 92 | 91
5 | COC(=O)CC[C@H](NC(=O)c1ccc2c(c1)/C(=C/c1[nH]c(C)c(C(=O)N[C@@H](Cc3ccccc3)C(=O)OC)c1C)C(=O)N2)C(=O)OC | 79.4 | 17.7 | – | – | 19.9 | – | – | < 1 | 79 | < 1 | 79 | 79 | 79
6 | COC(=O)c1ccc2c(c1)/C(=C/c1[nH]c(C)c(C(=O)N[C@@H](Cc3ccccc3)C(=O)OC)c1C)C(=O)N2 | 79.3 | 0.5 | – | – | 45.7 | – | – | < 5 | 88 | < 1 | 89 | 89 | 89
7 | COC(=O)CC[C@H](NC(=O)c1c(C)[nH]c(/C=C2\C(=O)Nc3ccc(C(=O)OC)cc32)c1C)C(=O)OC | 92.2 | 0.08 | – | – | 87 | – | – | < 5 | 73 | < 5 | 73 | 73 | 73
8 | COC(=O)CC[C@H](NC(=O)c1ccc2c(c1)/C(=C/c1[nH]c(C)c(C(=O)N[C@@H](Cc3ccccc3)C(=O)O)c1C)C(=O)N2)C(=O)OC | > 100 | – | 1.16 | 3.04 | 58.7 | 3.62 | -0.74 | 100 (≈ 63.1 µg/mL) | 49 | 30 (≈ 18.9 µg/mL) | 46 | 67 | 50
9 | COC(=O)CC[C@@H](NC(=O)c1ccc2c(c1)/C(=C/c1[nH]c(C)c(C(=O)N[C@H](CCC(=O)OC)C(=O)OC)c1C)C(=O)N2)C(=O)OC | 75.4 | – | 3.36 | – | 62.5 | 3.36 | 3.36 | – | – | – | – | – | –
10 | COC(=O)[C@H](Cc1ccccc1)NC(=O)c1ccc2c(c1)/C(=C/c1[nH]c(C)c(C(=O)N[C@@H](Cc3ccccc3)C(=O)O)c1C)C(=O)N2 | > 100 | 24.3 | – | – | 58.6 | – | – | 70 (≈ 44.4 µg/mL) | 59 | 30 (≈ 19 µg/mL) | 57 | 80 | 60
11 | COC(=O)CC[C@H](NC(=O)c1ccc2c(c1)/C(=C/c1[nH]c(C)c(C(=O)N[C@@H](CCC(=O)OC)C(=O)OC)c1C)C(=O)N2)C(=O)OC | 80.5 | – | – | – | 41.9 | – | – | < 5 | 65 | < 5 | 65 | 65 | 65
12 | Cc1[nH]c(/C=C2\C(=O)Nc3ccc(C(=O)N[C@@H](Cc4ccccc4)C(=O)O)cc32)c(C)c1C(=O)O | > 100 | – | – | – | 97.4 | – | – | ≥ 120 | 32 | < 5 | 24 | 63 | 41
13 | COC(=O)CC[C@H](NC(=O)c1c(C)[nH]c(/C=C2\C(=O)Nc3ccc(C(=O)N[C@@H](Cc4ccccc4)C(=O)OC)cc32)c1C)C(=O)OC | 91 | 11.9 | – | – | 57.3 | – | – | < 1 | 78 | < 1 | 77 | 78 | 79
14 | COC(=O)CC[C@H](NC(=O)c1c(C)[nH]c(/C=C2\C(=O)Nc3ccc(C(=O)O)cc32)c1C)C(=O)OC | > 100 | – | – | – | 97.4 | – | – | ≥ 120 | 38 | 30 (≈ 14.5 µg/mL) | 35 | 58 | 45
15 | CCOC(=O)c1c(C)[nH]c(/C=C2\C(=O)Nc3ccc(C(=O)N[C@@H](Cc4ccccc4)C(=O)O)cc32)c1C | > 100 | – | – | – | 90.9 | – | – | 20 (≈ 10 µg/mL) | 60 | < 5 | 58 | 86 | 61
16 | CCOC(=O)c1c(C)[nH]c(/C=C2\C(=O)Nc3ccc(C(=O)N[C@@H](Cc4ccccc4)C(=O)OC)cc32)c1C | 74.2 | 10.6 | – | – | 25 | – | – | < 1 | 98 | < 1 | 100 | 99 | 98
17 | COC(=O)[C@H](Cc1ccccc1)NC(=O)c1c(C)[nH]c(/C=C2\C(=O)Nc3ccc(C(=O)O)cc32)c1C | 98.7 | – | 3.38 | 4.61 | 85.8 | 4.32 | 1.53 | 100 (≈ 48.8 µg/mL) | 52 | < 5 | 49 | 73 | 59
18 | Cc1[nH]c(/C=C2\C(=O)Nc3ccc(C(=O)N[C@H](Cc4ccccc4)C(=O)O)cc32)c(C)c1C(=O)N[C@@H](Cc1ccccc1)C(=O)O | > 100 | – | 0.62 | 3 | 74.2 | 5.62 | -3.18 | – | – | – | – | – | –
19 | COC(=O)CC[C@@H](NC(=O)c1ccc2c(c1)/C(=C/c1[nH]c(C)c(C(=O)O)c1C)C(=O)N2)C(=O)OC | 12.1 | – | – | 5.47 | 80.6 | – | – | – | – | – | – | – | –
